A selection: hits, their analogues and other compounds. The true share with any hit is near 1.8%.
M5 ag = CHRM5 agonism in calcium assay; CHO-K1 hM5 cells, Fluo-8 calcium fluorescence; 0% DMSO wells, 100% maximal acetylcholine response; activation, % at 3 µM; hit rate 0.19% among 360,000; AID 624037;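 active = activation above the run's mean over test compounds plus 3 SD, cut at about 23% in these data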;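 also: signal is peak over basal fluorescence ratio across the kinetic read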
M4 ag = CHRM4 agonism in calcium assay. hit rate 0.14% among 360,000. CHO-K1 hM4/Gqi5, Fluo-8 calcium fluorescence; vehicle 0%, full acetylcholine response 100%. activation, % at 3 µM;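 active = activation above the run mean over all test wells plus 3 SD, cut at about 32% in these data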;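 also: peak over basal fluorescence ratio per well then scaled between controls; 0% = DMSO wells and 100% = acetylcholine at EC100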
Target sequence (P08173 whole entry, looked up): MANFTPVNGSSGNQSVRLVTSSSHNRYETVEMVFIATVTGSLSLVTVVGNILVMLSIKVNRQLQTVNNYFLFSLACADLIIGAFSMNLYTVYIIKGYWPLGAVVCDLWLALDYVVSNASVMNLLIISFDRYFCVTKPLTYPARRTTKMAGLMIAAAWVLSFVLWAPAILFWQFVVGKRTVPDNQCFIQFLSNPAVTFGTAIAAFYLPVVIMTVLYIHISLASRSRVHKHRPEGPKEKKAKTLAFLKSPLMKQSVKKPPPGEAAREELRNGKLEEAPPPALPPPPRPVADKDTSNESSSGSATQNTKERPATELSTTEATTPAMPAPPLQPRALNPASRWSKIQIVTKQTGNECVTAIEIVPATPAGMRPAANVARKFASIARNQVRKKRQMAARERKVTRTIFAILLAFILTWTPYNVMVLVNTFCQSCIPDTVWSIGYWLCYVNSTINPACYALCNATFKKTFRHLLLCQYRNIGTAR
CHRM5 antagonist = CHRM5 antagonism in calcium assay; hit rate 0.59% among 360,000; inhibition, % at 3 µM; CHO-hM5 cells, Fluo-8 calcium fluorescence, ACh EC80; P08912;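 active = inhibition above a per-plate cutoff, the mean of that plate's test compounds plus 3 SD, cut at about 27% in these data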;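 also: 0% = acetylcholine EC80 with DMSO and 100% = DMSO without agonist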
CHRM5 PAM = CHRM5 positive allosteric modulation; hit rate 0.3% among 360,000; CHO-K1 hM5, Fluo-8 calcium, ACh EC20 PAM; 0% = ACh EC20, 100% = ACh EC100; AID 624038; activation, % at 3 µM;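 active = activation above the run cutoff, the mean activation of all test compounds plus 3 SD, cut at about 18% in these data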
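Assay system – human M5 receptor in CHO-K1 cells · Read-out – % activation, ACh-normalized · Technique – Fluo-8 calcium fluorescence · Dosing – single-point, 3 µM nominal · Incubation – Fluo-8 loading 80 min at 37 °C plus 30 min room temperature · Repeats – singlicate, one well per test compound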
CHRM4 antagonist = blocks acetylcholine activation of human M4 receptor. CHO-hM4 cells, ACh EC80, Fluo-8 calcium fluorescence. inhibition, % at 3 µM. hit rate 0.73% among 360,000;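 active = inhibition above its plate's cutoff, the mean inhibition of sample wells plus 3 SD, cut at about 27% in these data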;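 also: 0% = acetylcholine EC80 with DMSO and 100% = DMSO without agonist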
M4 PAM = CHRM4 positive allosteric modulation | CHO-K1 hM4/Gqi5, Fluo-8 calcium fluorescence, ACh EC20; 0% = ACh EC20, 100% = maximal ACh | hit rate 0.4% among 360,000 | AID 624126 | activation, % at 3 µM;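 active = activation above its plate's cutoff, the mean activation of sample wells plus 3 SD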
* = called active by the depositor.

SMILES | M5 ag | M4 ag | CHRM5 antagonist | CHRM5 PAM | CHRM4 antagonist | M4 PAM
CC(C)[N+]12CCC(CC1)C(C(O)(c1ccccc1)c1ccccc1)C2 (centres undefined) | -21 | -1 | 43* | -30 | 54* | -15
CC1(C)NC(=S)C(C)(C)N1N=O | 1 | 1 | 2 | -6 | -7 | 3
c1ccc(C(c2ccccc2)c2ccncc2)cc1 | -11 | 5 | 37* | -38 | 42* | -16
CCC(C)C12CN3CCN(CC(C)(C3)C1O)C2 (centres undefined) | -2 | 1 | 8 | 0 | 1 | -1
COc1ccc(OC)c(CC(=O)N(C)C2CCCN(Cc3ccccc3F)C2)c1 (centres undefined) | -19 | 0 | -6 | 8 | 3 | -4
CC12C=CC(=O)CC1CCC1C2CCC2(C)C(O)C(O)CC12 (centres undefined) | 5 | 19 | 35* | -24 | 19 | -8
C[C@]12CCC3C(CC[C@H]4C[C@@H](O)CC[C@]34C)C1CCC2=O (some centres undefined) | 1 | 12 | 5 | -6 | -33 | 2
COC(=O)C1=C(C)NC(=S)NC1c1ccc(N(CCCl)CCCl)cc1Cl (centres undefined) | 9 | -1 | -28 | 18* | -6 | 9
CN1/C(=C\C=C2C(=O)NC(=O)NC2=O)C(C)(C)c2ccccc21 | 14 | 17 | 10 | -18 | 10 | -17
C=CCC1(Nc2ccccc2)CC(C)N(C)CC1C (centres undefined) | -21 | 1 | 52* | -35 | 49* | -51
CN(Cc1cccc(-c2ccncc2)c1)C(=O)Oc1ccccc1Cl | 3 | 20 | 8 | -23 | 14 | -11
O=C1CCCN1CC#CCN1CCCC1 | 103* | 84* | 95* | -15 | 81* | -19
COC(=O)C1=C(c2ccc3ccccc3c2)C[C@@H]2CC[C@H]1N2C(=O)NCC1CC1 | -2 | 2 | 10 | -2 | 0 | -4
Cc1cc(C=O)c(C)n1CC1CCCO1 (centres undefined) | -7 | 1 | -11 | 18* | -9 | 4
COc1ccc(-n2c(O)c(C=NCCN3CCN(C(C)=O)CC3)c(=O)[nH]c2=S)cc1 | -1 | 0 | -2 | -4 | -7 | -1
C#CCN1CCN(c2ccc(F)cc2)CC1 | 1 | 0 | 10 | -1 | -4 | 3
Fc1ccc(C(OCCN2CCCC2)c2ccc(F)cc2)cc1 | -5 | 7 | 54* | -18 | 30* | -35
O=C(Cc1ccccc1)N1CCN(Cc2cccc(Cl)c2)CC1 | 1 | 0 | 4 | 0 | 5 | 4
CCOC(=O)[C@]12Cc3ccc(C)cc3[C@H]1N(C1CCCCC1)C(=O)c1ccccc12 | 11 | -3 | 6 | 13 | 6 | 2
CNc1cc(Cl)c2nonc2c1[N+](=O)[O-] | -5 | -2 | 15 | -7 | 34* | -6
O=[N+]([O-])c1ccc(N2CCCCC2)c2ncccc12 | -7 | 0 | 27 | -10 | 3 | 1
CCN(CC)CCCOC(=O)C(OC(C)C)(c1ccccc1)c1ccccc1 | -4 | 6 | 98* | -22 | 83* | -16
O=[N+]([O-])c1ccc(N2CCCNCC2)c2ncccc12 | -19 | 1 | 29* | -32 | 27* | -48
CCOC(=O)[C@]12Cc3cc(Cl)ccc3[C@H]1N(C1CCCCC1)C(=O)c1cc(OC)ccc12 | 51* | 1 | 18 | 6 | 77* | -9
O=[N+]([O-])c1nccn1CC(O)CN1CC1 (centres undefined) | 0 | 0 | 3 | -3 | -3 | 8
SMILES | M5 ag | M4 ag | CHRM5 antagonist | CHRM5 PAM | CHRM4 antagonist | M4 PAM
Cc1[nH]c2ccccc2c1CCN | -3 | 2 | 9 | 19* | -6 | 1
Fc1ccc(C(OCCN2CCN(CCCc3ccccc3)CC2)c2ccc(F)cc2)cc1 | -1 | 5 | 8 | -17 | 20 | -15
Fc1ccc(C(OCCN2CCCC2)c2ccc(Br)cc2)cc1 (centres undefined) | -5 | 9 | 38* | -18 | 16 | -34
CC1(C)C[C@H]2C=C(C=O)[C@]3(C=O)C[C@]3(C)[C@H]2C1 | 8 | 3 | -3 | 13 | 35* | -13
O=c1[nH]c(O)c(C=Nc2ccccc2Oc2ccccc2)c(=O)[nH]1 | 1 | 1 | 5 | -5 | -4 | 1
COc1cc(C)c(-c2nc(CN3C[C@@H]4C[C@@H](C3)c3cccc(=O)n3C4)c(C)o2)cc1C | -3 | -1 | 4 | -6 | -6 | 3
CN(C)C1CCc2[nH]c3c(F)cc(F)cc3c2C1 (centres undefined) | -2 | 2 | 6 | -3 | 1 | -2
CCCC(=O)OCC[N+](C)(C)C | 42* | 1 | -8 | -15 | -4 | -5
CC(C(=O)c1c[nH]c2ccccc12)N1CCSCC1 (centres undefined) | -7 | 1 | -2 | -3 | -11 | -2
O=c1c2ccccc2nc(-c2ccccc2)n1-c1ccncc1 | 1 | 2 | -2 | -4 | 8 | 4
CCOc1ccc(-c2c(C)n(-c3ccc(OCC)cc3)c3[n+]2CCCCC3)cc1 | -4 | 12 | 35* | -30 | 21 | -37
C/C=C1/CN2[C@@H]3C4CO[C@@H]3c3c([nH]c5cc(OC)ccc35)[C@@H]2CC14 (some centres undefined) | 0 | 0 | 0 | 2 | 4 | 1
C(#CCN1CCCCC1)CN1CCCCC1 | 1 | 1 | 1 | -6 | 2 | -4
COc1ccc(C(O)(c2ccccc2)c2ccncc2)cc1 (centres undefined) | -10 | -2 | -10 | 11 | -21 | 10
COc1ccc(-n2c(/C=C3/C(=O)Nc4ccccc43)nc3ccccc3c2=O)cc1 | 5 | 3 | 1 | -1 | 97* | 4
Cc1cc(N(CCCl)CCCl)ccc1C=Cc1ccncn1 | 23 | 36* | 13 | -24 | 1 | -8
CC(=O)NC1=C(N2CC2C)C(=O)C(NC(C)=O)=C(N2CC2C)C1=O (centres undefined) | 7 | 0 | 2 | -7 | 20 | -5
O=[N+]([O-])c1ccc(N2CCCCCC2)c2nonc12 | 545* | 144* | 58* | -34 | 38* | -19
S=P(NCCSCc1ccccc1)(N1CC1)N1CC1 | 2 | 3 | -1 | 8 | -3 | 7
C[n+]1c(-c2ccccc2)c2cc(N)ccc2c2ccc(N)cc21 | 3 | 11 | 14 | -14 | 16 | -10
c1ccc(CCCN2CCN(CCOC(c3ccccc3)c3ccccc3)CC2)cc1 | -1 | 7 | 18 | -19 | 47* | -18
CSc1nc(C)c(Br)c(N2CC2)n1 | 3 | 0 | 1 | -3 | 2 | -1
CCOC(=O)[C@]12Cc3ccc(C)cc3[C@H]1N(C1CCCCC1)C(=O)c1cc(OC)ccc12 | 18 | -2 | 4 | 16 | 21 | 5
